# Source: publication PMC4990137 (ACS chemical biology, 2016)
# Columns and labels:
# LTBP1 [1] = target: T1, LTBP1 (Rhodnius prolixus, UniProt Q7YT09, Y131A); assay: isothermal titration calorimetry, single-site fit; format: binding
# T1 sequence (Q7YT09 18-173 Y131A): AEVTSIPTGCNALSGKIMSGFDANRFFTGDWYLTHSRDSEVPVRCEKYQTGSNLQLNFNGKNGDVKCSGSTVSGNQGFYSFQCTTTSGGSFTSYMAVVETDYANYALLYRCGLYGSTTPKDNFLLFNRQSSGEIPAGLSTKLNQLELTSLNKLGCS
# Outline: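 Titrated by ITC at 30 °C in 20 mM Tris HCl, pH 7.5, 150 mM NaCl, with 2 µM protein in the cell and 10 µL injections of ligand. Eicosanoid ligand solutions were prepared by removing ethanol and sonicating with buffer. Injection enthalpies were fitted to a single-site binding model.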
# LTBP1 [2] = target: T2, LTBP1 (Rhodnius prolixus, UniProt Q7YT09); assay: isothermal titration calorimetry, single-site fit; format: binding
# T2 sequence (Q7YT09 18-173): T1 sequence (Q7YT09 18-173 Y131A)
SMILES,Kd (LTBP1 [1]),Kd (LTBP1 [2])
CCCCC/C=C\C\C=C/C=C/C=C/[C@@H](SC[C@H](N)C(=O)NCC(=O)O)[C@@H](O)CCCC(=O)O [LTD4],47.6 nM,–
CCCCC/C=C\C\C=C/C=C/C=C/[C@@H](SC[C@H](NC(=O)CC[C@H](N)C(=O)O)C(=O)NCC(=O)O)[C@@H](O)CCCC(=O)O [LTC4],47.6 nM,–
CCCCC/C=C\C[C@@H](O)/C=C/C=C/C=C\[C@@H](O)CCCC(=O)O [LTB4],–,238 nM
CCCCC/C=C\C\C=C/C=C/C=C/[C@@H](SC[C@H](N)C(=O)O)[C@@H](O)CCCC(=O)O [LTE4],–,2.13 nM
